Reference: ChEMBL document CHEMBL1121826, “Relation of conformation to antitumor activity of platinum(II) complexes of 1,2-cyclohexanediamine and 2-(aminomethyl)cyclohexylamine isomers against leukemia P388” (J Med Chem, 1981)
Values joined by “and” are separate entries in the source; they are usually repeats but may differ in a detail not shown here. Identical values can stand only once.

Key:
[1] = Therapeutic index was determined against leukemia P388 cells in mice; type: cell-based; details: mouse
How it was run: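 CDF1 mice implanted ip with 10^6 P388 cells on day 0 and dosed ip on days 1 and 5 (saline, or saline plus Tween 80 suspension if insoluble); 6 treated and 10 control mice. % T/C from median survival. TI is optimal dose divided by MED (lowest dose giving % T/C above 120), per the NCI platinum analogue protocol.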

P388 [2] = test: Antitumor activity against leukemia P388 in CDF1 mice; type: functional, cell-based; details: Mus musculus
How it was run: (§1)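 CDF1 [(BALB/c × DBA/2)F1] mice given 10^6 P388 cells ip on day 0; treatment ip on days 1 and 5; insoluble complexes suspended in physiological saline with a few drops of Tween 80. Groups of 6 treated and 10 control mice. Median survival of treated (T) and control (C) groups calculated; activity expressed as % T/C.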

P388 [3] = test: Toxic dose against leukemia P388 in CDF1 mice; type: functional, cell-based; details: Mus musculus; how it was run: as §1
P388 [4] = test: Optimal dose against leukemia P388 in CDF1 mice; type: functional, cell-based; details: Mus musculus; how it was run: as §1
P388 [5] = test: Minimum effective dose (MED) against leukemia P388 in CDF1 mice; type: functional, cell-based; details: Mus musculus
How it was run: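 P388 model in CDF1 mice: 10^6 cells ip on day 0, ip dosing on days 1 and 5; 6 treated and 10 control mice per group. Median survival days give % T/C. MED is the lowest dose at which % T/C exceeded 120.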

Substance | TI [1] | also measured
0-Hexyl-1,3-diamine-platinum 2,2-dichloride [listing 1 of 2 here] | 4 | –
0-Hexyl-1,3-diamine-platinum 2,2-dichloride [listing 2 of 2 here] | – | T/C (P388 [2]): 206% and 127%; Toxic dose (P388 [3]): 12.5 mg/kg; Optimal dose (P388 [4]): 6.25 mg/kg; MED (P388 [5]): 1.56 mg/kg
CISPLATIN [listing 1 of 2 here] | 4 | –
CISPLATIN [listing 2 of 2 here] | – | T/C (P388 [2]): 230% (2×) and 134% (2×); Toxic dose (P388 [3]): 12.5 mg/kg; Optimal dose (P388 [4]): 3.12 mg/kg; MED (P388 [5]): 0.78 mg/kg
amcha (cis-d)-2-(aminomethyl)cyclohexylamine platinum (II) complex [listing 1 of 5 here] | >= 16 | –
amcha (cis-d)-2-(aminomethyl)cyclohexylamine platinum (II) complex [listing 2 of 5 here] | 32 | –
amcha (cis-d)-2-(aminomethyl)cyclohexylamine platinum (II) complex [listing 3 of 5 here] | >= 4 | –
amcha (cis-d)-2-(aminomethyl)cyclohexylamine platinum (II) complex [listing 4 of 5 here] | 16 | –
amcha (cis-d)-2-(aminomethyl)cyclohexylamine platinum (II) complex [listing 5 of 5 here] | – | T/C (P388 [2]): 160% [middle of 8 runs]; MED (P388 [5]): < 0.39 mg/kg
amcha (cis-l)-2-(aminomethyl)cyclohexylamine platinum (II) complex [listing 1 of 6 here] | >= 32 | –
amcha (cis-l)-2-(aminomethyl)cyclohexylamine platinum (II) complex [listing 2 of 6 here] | 32 | –
amcha (cis-l)-2-(aminomethyl)cyclohexylamine platinum (II) complex [listing 3 of 6 here] | > 16 | –
amcha (cis-l)-2-(aminomethyl)cyclohexylamine platinum (II) complex [listing 4 of 6 here] | > 8 | –
amcha (cis-l)-2-(aminomethyl)cyclohexylamine platinum (II) complex [listing 5 of 6 here] | 8 | –
amcha (cis-l)-2-(aminomethyl)cyclohexylamine platinum (II) complex [listing 6 of 6 here] | – | T/C (P388 [2]): 148% [middle of 11 runs]; MED (P388 [5]): < 0.78 mg kg-1 (3×) and < 1.56 mg kg-1 and 0.78 mg kg-1
amcha (trans-d)-2-(aminomethyl)cyclohexylamine platinum (II) complex [listing 1 of 5 here] | 16 | –
amcha (trans-d)-2-(aminomethyl)cyclohexylamine platinum (II) complex [listing 2 of 5 here] | 64 | –
amcha (trans-d)-2-(aminomethyl)cyclohexylamine platinum (II) complex [listing 3 of 5 here] | >= 64 | –
amcha (trans-d)-2-(aminomethyl)cyclohexylamine platinum (II) complex [listing 4 of 5 here] | >= 16 | –
amcha (trans-d)-2-(aminomethyl)cyclohexylamine platinum (II) complex [listing 5 of 5 here] | – | T/C (P388 [2]): 160% [middle of 8 runs]; Toxic dose (P388 [3]): 100 mg kg-1 and > 100 mg kg-1 (2×) and > 200 mg kg-1; MED (P388 [5]): < 0.78 mg/kg

Substance | TI [1] | also measured
amcha (trans-l)-2-(aminomethyl)cyclohexylamine platinum (II) complex [listing 1 of 4 here] | 4 | –
amcha (trans-l)-2-(aminomethyl)cyclohexylamine platinum (II) complex [listing 2 of 4 here] | 16 | –
amcha (trans-l)-2-(aminomethyl)cyclohexylamine platinum (II) complex [listing 3 of 4 here] | >= 16 | –
amcha (trans-l)-2-(aminomethyl)cyclohexylamine platinum (II) complex [listing 4 of 4 here] | – | T/C (P388 [2]): 158% [middle of 10 runs]; Optimal dose (P388 [4]): 12.5 mg kg-1 (3×) and 25 mg kg-1 and > 25 mg kg-1
dach (cis)-1,2-cyclohexanediamine platinum (II) complex [listing 1 of 4 here] | >= 8 | –
dach (cis)-1,2-cyclohexanediamine platinum (II) complex [listing 2 of 4 here] | 4 | –
dach (cis)-1,2-cyclohexanediamine platinum (II) complex [listing 3 of 4 here] | 16 | –
dach (cis)-1,2-cyclohexanediamine platinum (II) complex [listing 4 of 4 here] | – | T/C (P388 [2]): 144% [middle of 10 runs]; Optimal dose (P388 [4]): 25 mg kg-1 (4×) and 12.5 mg kg-1
dach (trans-d)-1,2-cyclohexanediamine platinum (II) complex [listing 1 of 5 here] | 8 | –
dach (trans-d)-1,2-cyclohexanediamine platinum (II) complex [listing 2 of 5 here] | 16 | –
dach (trans-d)-1,2-cyclohexanediamine platinum (II) complex [listing 3 of 5 here] | 13 | –
dach (trans-d)-1,2-cyclohexanediamine platinum (II) complex [listing 4 of 5 here] | >= 8 | –
dach (trans-d)-1,2-cyclohexanediamine platinum (II) complex [listing 5 of 5 here] | – | T/C (P388 [2]): 151% [middle of 12 runs]
dach (trans-l)1,2-cyclohexanediamine platinum (II) complex [listing 1 of 2 here] | >= 4 | –
dach (trans-l)1,2-cyclohexanediamine platinum (II) complex [listing 2 of 2 here] | – | Toxic dose (P388 [3]): 25 mg/kg; Optimal dose (P388 [4]): 6.25 mg/kg; MED (P388 [5]): < 1.56 mg/kg
dach (trans-l)-1,2-cyclohexanediamine platinum (II) complex [listing 1 of 4 here] | >= 16 | –
dach (trans-l)-1,2-cyclohexanediamine platinum (II) complex [listing 2 of 4 here] | 8 | –
dach (trans-l)-1,2-cyclohexanediamine platinum (II) complex [listing 3 of 4 here] | 4 | –
dach (trans-l)-1,2-cyclohexanediamine platinum (II) complex [listing 4 of 4 here] | – | T/C (P388 [2]): 182% [middle of 10 runs]
